The results in this text go back to ChEMBL document CHEMBL1153760, “Identification and structure-activity relationships of chromene-derived selective estrogen receptor modulators for treatment of postmenopausal symptoms” (J Med Chem, 2009).

The nature of data set [1]: Tmax in rat at 10 mg/kg, po administered as single dose by LC-MS/MS analysis. Details: dose 10 mg/kg, route oral. The format is ADME, organism-based. As to conditions: in vivo. The procedure, abridged: (§1)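 Single-dose rat pharmacokinetics. IV dosing at 1-3 mg/kg as a solution in 10% β-cyclodextrin; oral gavage at 10 mg/kg as a uniform suspension in 0.5% methylcellulose. Blood (0.5 mL) collected into heparinized tubes by orbital sinus puncture after dosing. Plasma extracted into acetonitrile with an internal standard and analysed by LC-MS-MS against standards to obtain PK parameters.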

In data set [2] the target is T1, Estrogen receptor (Homo sapiens, UniProt P03372).
T1 sequence (P03372 whole entry): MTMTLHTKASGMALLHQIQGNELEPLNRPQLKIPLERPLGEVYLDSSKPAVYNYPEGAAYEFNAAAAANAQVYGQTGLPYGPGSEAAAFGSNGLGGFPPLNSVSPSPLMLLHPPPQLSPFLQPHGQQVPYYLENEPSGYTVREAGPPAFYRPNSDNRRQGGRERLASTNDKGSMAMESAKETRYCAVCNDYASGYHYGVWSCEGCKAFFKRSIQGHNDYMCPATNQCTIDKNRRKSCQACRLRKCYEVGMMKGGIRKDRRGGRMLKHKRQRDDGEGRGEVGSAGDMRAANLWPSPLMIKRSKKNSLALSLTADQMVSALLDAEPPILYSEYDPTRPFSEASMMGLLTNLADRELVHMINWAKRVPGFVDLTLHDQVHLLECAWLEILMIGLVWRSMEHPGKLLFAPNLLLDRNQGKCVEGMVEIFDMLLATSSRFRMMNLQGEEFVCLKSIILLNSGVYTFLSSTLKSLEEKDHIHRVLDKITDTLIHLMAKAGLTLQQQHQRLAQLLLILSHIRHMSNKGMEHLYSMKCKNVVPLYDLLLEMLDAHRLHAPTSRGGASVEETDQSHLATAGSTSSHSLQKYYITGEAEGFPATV
The experiment in a line: Displacement of radiolabeled estrogen from estrogen receptor alpha by scintillation counting.

Data set [3] is filed under the species Rattus norvegicus. The experiment in a line: animal or person. The format is functional. Particulars: Uterus, 72 h, route oral.
A short description of data set [4]: AUC in rat at 10 mg/kg, po administered as single dose by LC-MS/MS analysis. As to conditions: plasma. Details: dose 10 mg/kg, route oral. In kind it is ADME, organism-based. Put shortly: as §1
Data set [5] is described as follows: Oral bioavailability in rat at 10 mg/kg administered as single dose by LC-MS/MS analysis. In kind it is ADME, organism-based. As to conditions: in vivo. Put shortly:
as §1

Data set [6] addresses T1, Estrogen receptor. The experiment in a line: Antagonist activity at estrogen receptor in human Ishikawa cells assessed as 17-beta-estradiol-induced alkaline phosphatase activity after 3 days by chemiluminescence assay. The format is functional, cell-based.
The nature of data set [7]: Half life in rat at 10 mg/kg, po administered as single dose by LC-MS/MS analysis. The format is ADME, organism-based. More on the design: dose 10 mg/kg, route oral. Particulars: in vivo. The procedure, abridged:
as §1

Data set [8] addresses Estrogen receptor beta (Homo sapiens, UniProt Q92731). The experiment in a line: Inhibition of fluormone ES2 binding to estrogen receptor beta after 1 hr by fluorescence polarization assay.
Data set [9] can be described thus: Cmax in rats after 10 mg/kg oral dose. In kind it is ADME, organism-based. More on the design: dose 10 mg/kg, route oral. As to conditions: rat, in vivo. The procedure, abridged: as §1
Data set [10] has as its system Rattus norvegicus. The experiment in a line: Uterotropic activity in rat assessed as stimulation of estrone-induced uterine weight at 1 mg/kg, po QD after 3 days. In kind it is functional. Particulars: Uterus, 72 h.
Data set [11] deals with Rattus norvegicus. The experiment in a line: Estrogenic activity in ovariectomized rat assessed as minor increase in uterine epithelial thickness at 1 mg/kg, po administered daily measured after 6 week by immunohistochemical analysis. In kind it is functional, organism-based. Details: dose 1 mg/kg.
Data set [12] concerns Rattus norvegicus. Nature of the data set: Increase in vaginal secretion in ovariectomized rat at 1 mg/kg, po administered daily measured after 2 weeks […]. The format is functional, organism-based. More on the design: dose 1 mg/kg. Put shortly:
(§2)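 Ovariectomized adult female rats dosed daily by oral gavage (0.5% Methocel suspension) for 2 or 6 weeks from 24 h after surgery. Vaginal fluid collected with a cotton swab and its absolute weight determined per animal.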

Data set [13] relates to Rattus norvegicus. The experiment in a line: Effect on bone turnover in ovariectomized rat assessed as prevention of tibial bone density at 1 mg/kg, po administered daily measured after 6 weeks by ex vivo peripheral quantitative computerized tomography. Details: dose 1 mg/kg. In kind it is functional, organism-based.
For data set [14], the system named is Rattus norvegicus. Nature of the data set: Decrease in bone resorption in ovariectomized rat assessed as decrease in urine deoxypyridinoline level at 1 mg/kg, po administered daily measured after 6 weeks. The format is functional, organism-based. Details: dose 1 mg/kg. Put shortly: (§3)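 Adult (>6 months) female rats, housed singly on a casein-based diet, ovariectomized under sterile conditions and anesthesia; 6-14 per group. From 24 h after surgery, daily oral gavage of an aqueous suspension in 0.5% Methocel for 2 or 6 weeks. […] Urine deoxypyridinoline measured as bone-resorption marker.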

For data set [15], the system named is Rattus norvegicus. The experiment in a line: Increase in vaginal fluidity in ovariectomized rat at 0.1 mg/kg, po administered daily measured after 6 weeks by cytology analysis. In kind it is functional, organism-based. Details: dose 0.1 mg/kg. Put shortly:
as §2

The test system of data set [16] is Rattus norvegicus. The experiment in a line: Decrease in bone resorption in ovariectomized rat assessed as decrease in urine deoxypyridinoline level at 0.1 mg/kg, po administered daily measured after 6 weeks. In kind it is functional, organism-based. Details: dose 0.1 mg/kg. The procedure, abridged:
as §3

Data set [17] concerns Rattus norvegicus. Nature of the data set: Decrease in tail skin temperature rise in morphine-addicted Sprague-Dawley rat hot flush model at 0.3 mg/kg, po administered daily measured for 60 mins after naloxone-induced morphine withdrawal. In kind it is functional, organism-based. Details: dose 0.3 mg/kg. Put shortly: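 Ovariectomized adult female Sprague-Dawley rats (3 months), 8-25 per group; oral gavage starting 6 days post-ovariectomy, sesame oil vehicle, suspension. Morphine given sc at 75 and 150 mg on treatment days 3 and 5. On the last day, under ketamine (80 mg/kg, im), tail thermistor; baseline about 20 min, then naloxone 2.0 mg/kg sc and tail skin temperature recorded 60 min. Multiple comparisons at each time point.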

Data set [18] relates to Rattus norvegicus. The experiment in a line: Increase in uterine weight in ovariectomized rat osteopenia model at 1.4 mg/kg, po administered daily measured after 6 weeks. In kind it is functional, organism-based. More on the design: dose 1.4 mg/kg.
The test system of data set [19] is Rattus norvegicus. Nature of the data set: Decrease in tail skin temperature rise in morphine-addicted Sprague-Dawley rat hot flush model at 1.4 mg/kg, po administered daily measured for 60 mins after naloxone-induced morphine withdrawal. More on the design: dose 1.4 mg/kg. The format is functional, organism-based. Put shortly:
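Adult female Sprague-Dawley rats (3 months), 8-25 per group, ovariectomized; oral gavage started 6 days post-surgery; morphine suspension 75 and 150 mg sc on treatment days 3 and 5; last day ketamine 80 mg/kg im, tail thermistor baseline ~20 min, naloxone 2.0 mg/kg sc, tail skin temperature for 60 min; multiple comparisons per time point.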

The subject of data set [20] is Rattus norvegicus. Nature of the data set: Increase in uterine weight in ovariectomized rat osteopenia model at 1 mg/kg, po administered daily measured after 6 weeks. The format is functional, organism-based. Details: dose 1 mg/kg.
Data set [21] relates to Rattus norvegicus. Nature of the data set: Estrogenic activity in ovariectomized rat assessed as minor increase in uterine epithelial thickness at 1.4 mg/kg, po administered daily measured after 6 week by immunohistochemical analysis. The format is functional, organism-based. Details: dose 1.4 mg/kg.
In data set [22] the test system is Rattus norvegicus. Nature of the data set: Decrease in bone resorption in ovariectomized rat assessed as decrease in urine deoxypyridinoline level at 1.4 mg/kg, po administered daily measured after 6 weeks. In kind it is functional, organism-based. Details: dose 1.4 mg/kg.

Active and inactive are the calls of the source. Some results are limits rather than exact numbers.

Sequence of Estrogen receptor beta (Q92731 whole entry): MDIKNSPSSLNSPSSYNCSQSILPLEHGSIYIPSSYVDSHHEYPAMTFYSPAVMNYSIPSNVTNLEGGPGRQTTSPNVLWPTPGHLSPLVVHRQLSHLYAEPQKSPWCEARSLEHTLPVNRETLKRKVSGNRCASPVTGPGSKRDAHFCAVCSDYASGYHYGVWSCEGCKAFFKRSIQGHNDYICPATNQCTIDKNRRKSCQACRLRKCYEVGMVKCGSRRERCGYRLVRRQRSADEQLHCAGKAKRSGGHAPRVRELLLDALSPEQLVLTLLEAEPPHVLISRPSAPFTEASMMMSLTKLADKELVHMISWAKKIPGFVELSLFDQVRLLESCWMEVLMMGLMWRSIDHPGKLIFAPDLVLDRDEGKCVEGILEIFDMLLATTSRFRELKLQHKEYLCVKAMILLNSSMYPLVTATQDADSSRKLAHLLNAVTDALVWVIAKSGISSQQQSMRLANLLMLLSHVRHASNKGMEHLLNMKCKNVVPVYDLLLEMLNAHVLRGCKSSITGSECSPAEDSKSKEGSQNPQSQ

Usually Tmax stands for the time at which the peak concentration occurs. A word on the IC50: it is the concentration needed to halve the response being measured. As usually defined, the inhibition in vivo is the drop in the measured response relative to a control, in per cent. Usually AUC stands for concentration integrated over time. Low readings indicate low exposure, high ones high exposure. As a reminder, the bioavailability is dose-corrected exposure relative to a reference, in per cent. As a reminder, the half-life is the time needed for the level to fall by half in the phase considered. A lower half-life goes with fast loss. In general, Cmax refers to the maximum level reached in the sampled fluid or tissue. As to `Oc1ccc2c(c1)O[C@H](c1ccc(OCCN3CCSCC3)cc1)C1=C2CCOc2cc(O)ccc21`, in [1], the Tmax is 4.8 h. The values for the IC50 in data set [2], in [6] and in [8] were 1.2 nM, 87 nM and 27 nM, respectively. The inhibition in vivo at 1 mg/kg in data set [3] was 85%. Further, the area under the curve (AUC) in data set [4] was determined as 1530 ng·h/mL. The bioavailability in data set [5] stood at 9%. Besides, in [7], the half-life was 5.28 h. Moreover, the Cmax in data set [9] was 89 ng/mL.
Turning to `CC/C(=C(\c1ccccc1)c1ccc(OCCN(C)C)cc1)c1ccccc1` [TAMOXIFEN], the stimulation at 1 mg/kg in data set [10] worked out at 109%. Further, in [3], the inhibition in vivo at 1 mg/kg came to 0%.
As to `O=C(c1ccc(OCCN2CCCCC2)cc1)c1c(-c2ccc(O)cc2)sc2cc(O)ccc12` [RALOXIFENE], the outcome in data set [11], in data set [13] and in data set [14] was Active. For the same compound, the inhibition in vivo at 1 mg/kg in data set [3] amounted to 105%. For the same compound, the outcome in data set [12] was inactive.
For `CN(C)CCOc1ccc([C@@H]2Oc3cc(O)ccc3C3=C2c2ccc(O)cc2OCC3)cc1`, the IC50 amounted to 11 nM in data set [2], 405 nM in data set [6] and 12 nM in data set [8]. In addition, the stimulation at 1 mg/kg in [10] turned out to be 100%. In data set [3], the inhibition in vivo at 1 mg/kg was determined as 0%.
Consider `C#C[C@]1(O)CC[C@H]2[C@@H]3CCc4cc(O)ccc4[C@H]3CC[C@@]21C`, for which the result in data set [15], in data set [16] and in data set [17] was Active.
In the case of `CC(C)N(CCOc1ccc([C@H]2Oc3cc(O)ccc3C3=C2c2ccc(O)cc2OCC3)cc1)C(C)C`, the figures for the IC50 in data set [2], in data set [6] and in data set [8] were 5.4 nM, 287 nM and 20 nM, respectively. Further, the inhibition in vivo at 1 mg/kg in data set [3] amounted to 30%.
As to `CC(C)N(CCOc1ccc([C@@H]2Oc3cc(O)ccc3C3=C2c2ccc(O)cc2OCC3)cc1)C(C)C`, the half-maximal inhibitory concentration (IC50) in data set [2] was determined as 5.6 nM; in [6], 35 nM; in data set [8] it was 18.5 nM. In data set [10], the stimulation at 1 mg/kg turned out to be 80%. For the same compound, in [3], the inhibition in vivo at 1 mg/kg is 30%.
For the compound `Oc1ccc2c(c1)O[C@H](c1ccc(OCCN3CCCCCC3)cc1)C1=C2CCOc2ccccc21`, the half-maximal inhibitory concentration (IC50) amounted to 85 nM in data set [2], 2670 nM in [6] and 140 nM in data set [8]. The inhibition in vivo at 1 mg/kg in [3] came to 11%.
With `Oc1ccc2c(c1)O[C@H](c1ccc(OCCN3CCCCC3)cc1)C1=C2CCOc2ccccc21`, in [1], the time to peak (Tmax) came to 4.8 h. The IC50 came out at 100 nM in data set [2], 259 nM in data set [6] and 200 nM in data set [8]. In addition, in [3], the inhibition in vivo at 1 mg/kg was 5%. Also, the AUC in [4] worked out at 1130 ng·h/mL. In data set [5], this compound displayed a bioavailability of 9%. In addition, the half-life in data set [7] was 5.28 h. The same compound came in with a Cmax in [9] of 30 ng/mL.
As for `CC(C)(C)C(=O)Oc1ccc2c(c1)O[C@H](c1ccc(OCCN3CCCCC3)cc1)C1=C2COc2cc(OC(=O)C(C)(C)C)ccc21`, the result in data set [18], in [19], in data set [21] and in [22] was Active. Also, in [20], the result was inactive.
With `Oc1ccc2c(c1)O[C@@H](c1ccc(OCCN3CCOCC3)cc1)C1=C2CCOc2cc(O)ccc21`, the IC50 in data set [2] was 10 nM; in [6], greater than 10000 nM; in data set [8], 11 nM. The inhibition in vivo at 1 mg/kg in [3] is 0%.
